The record followed here is the EternaBench riboswitch data.

The data set has as its system MS2 coat protein. Put plainly: apparent Kd, MS2 coat protein; higher = weaker binding; RNA-MaP array; FMN 200 µM where present. Put shortly: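 The apparent Kd is the median of filtered binding-curve fits, one per cluster, to green signal normalised to red-channel RNA signal and control-cluster median Fmax. The clusters were on Illumina sequencing chips, and stalled E. coli RNA polymerase had transcribed the designs on them. Titration used SNAP-549-labelled MS2 coat protein from 0.7 or 1.5 nM, doubling to 3 µM, without and then with constant ligand, in 100 mM Tris-HCl pH 7.5, 80 mM KCl, 4 mM MgCl2, BSA, DTT, yeast tRNA and Tween-20.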

Where [1] appears, read: designed as: OFF switch for flavin mononucleotide, no ligand.
The mark [2] stands for this setting: ligand present: flavin mononucleotide, designed as: OFF switch for flavin mononucleotide.
Where [3] appears, read: designed as: ON switch for flavin mononucleotide, no ligand.
Where [4] appears, read: ligand present: flavin mononucleotide, designed as: ON switch for flavin mononucleotide.

Usually apparent Kd stands for a dissociation constant that holds for the conditions of the assay. Regarding “UUUCCCUGUGUGAGGAUAUACUUGUUUGGGUUUUUGUAGAAGGCACAUGAGGAUCACCCAUGUAUUUUGUCGUG”, the “apparent Kd” value stood at 43.1 nM under setting [1] and 111 nM under setting [2].
Regarding “GAGCUGUGAGGAUAUACAUGAGGAUCACCCAUGUUAAGGAAGUGGUGUAUAUUUUAGUGUAGAAGGCACUUAUU”, the “apparent Kd” value is, setting by setting: under setting [1], 121 nM; under setting [2], 439 nM.
As to “GGAGCUCCCAUUAACAUGAGGAUCACCCAUGUCAAAAGACAUGAGGAUAUGCUACCUAAUUGGUAGCAGAAGGCAUGGAGCUCC”, the “apparent Kd” value under setting [3] was 1160 nM and the “apparent Kd” value under setting [4] was 81 nM.
In the case of “AAUGGGCACCAGAAGGACAUGAGGAUCACCCAUGUAGGAUAUGGGCGUUGAAGAUGUCGGAACGAGUUGCUGGAAAGAUAUGGA”, the “apparent Kd” value reads like this: under setting [3], 194 nM; under setting [4], 20.6 nM.
As for “AUCAGCUCGUGAGGAUAUACAACACUGCUUCGGCAGUGUAUUAAGAUCACAUGAGGAUCACCCAUGUAGAAGGCACGAGCUGAU”, the “apparent Kd” value under setting [1] turned out to be 13.5 nM and the “apparent Kd” value under setting [2] was determined as 278 nM.
With “UGGUACUAGGGAGGAUAUGGGAAGAUACAUGAGGAUCACCCAUGUUUAAGACUGCCGAGAGGCAACUAGAAGGCCCUAGUACCU”, the “apparent Kd” value reads like this: under setting [3], 624 nM; under setting [4], 27.4 nM.
As for “GGUUGGCGAGGAUAUACAUGAGGAUCACCCAUGUGGUCCUGCGAUAGAAUAGCCCUUUGUAGAAGGCGCGGGUC”, the “apparent Kd” value was found to be 44 nM under setting [1] and 38 nM under setting [2].
The like results for “CUUUUGUGAGGAUAUCAGUAGUAGAACAAUAGUACUACUACUGAGAAGGCACAUGAGGAUCACCCAUGUUUCUC” were, in that order, 62.3 nM and 302 nM.
Take “ACAUGAGGAUCACCCAUGUUGAAUUAGGAUAUUUGACUGCACAUGAGGUUCACCCAUGUUCUACCGGAGAAGGGAUUAAUAAUU”: the “apparent Kd” value by setting is: under setting [3], 129 nM; under setting [4], 132 nM.
As to “UAUAUAUAGUAAGGAUAUGUAUAUAUUGUAUAAACAGAAGGUACUGACAUGAGGAUCACCCAUGUUUUAGUGUGGGCAUGUAGA”, the “apparent Kd” value was determined as 76.5 nM under setting [1] and 121 nM under setting [2].
On to “UUAAAUCAUGUAGGAUAUGCAUGGCGAAGCUACGCAGAAGGACAUGAGGAUCACCCAUGUGCUAGCGUCUGGAUACAGAUGCAA”, for which the “apparent Kd” value by setting is: under setting [1], 48.5 nM; under setting [2], 258 nM.
Turning to “UUCAGCUCGUGAGGAUAUACAUGUGCUGGAAACAGCAUUAAAUUUUUCACAUGAGGAUCACCCAUGUAGAAGGCACGAGCUGAG”, the “apparent Kd” value under setting [1] was determined as 16.6 nM and the “apparent Kd” value under setting [2] amounted to 39.8 nM.
Consider “AAUUAACUCACAGGAUAUAGCAGAGGUCGCGCGAACUUACAGGCGACGAGGCUAGAAGGGUGACCACAUGAGGAUCACCCAUGU”, for which the “apparent Kd” value by setting is: under setting [3], 770 nM; under setting [4], 72.4 nM.
For “UUGUUGUAUGUAGGAUAUGCAUAUUAUUAUUGUGCAGAAGGACAUGAGGAUCACCCAUGUAUAUUAUUAUUAUAUAUUAUAUAU”, the “apparent Kd” value was 35.3 nM under setting [1] and 54.3 nM under setting [2].
In the same order, the values of “AUUAGUAUCUAGGAUAUCUAGUACAUAGUAUCUAGAGAAGGAGAUACAUGAGGAUCACCCAUGUUCUGUGAUCU” are 204 nM and 44.4 nM.
In the case of “UGCAUGUGAGGAUAUGUGUACUGUCUUUUGUUUAGAUGUACACAGAAGGCACAUGAGGAUCACCCAUGUAGUAC”, the “apparent Kd” value reads like this: under setting [1], 126 nM; under setting [2], 27.8 nM.
With “UUUUAACAUGAGGAUCACCCAUGUGAGGAUAUCGAAAUUUAUAUUUAUAUUAAUUAUUCGAGAAGGCACAUUUU”, the “apparent Kd” value under setting [1] was 163 nM and the “apparent Kd” value under setting [2] amounted to 133 nM.
In the same order, the values of “UAGUAUAACGAAGGAUAUGGAUACAUGAGGAUCACCCAUGUAUUUUUUGUGAUUUUAAAAUUGAUCCAGAAGGUCGUAUAAUUA” are 23.6 nM and 28.2 nM.
For the sequence “UGGUACAUGGGAGGAUAUGGGUUGAUAACAUGAGGAUCACCCAUGUUAAAUUUUGCCGAAAGGCACUAGAAGGCCCAUGUACCU”, the “apparent Kd” value was 1130 nM under setting [3] and 142 nM under setting [4].
With “GAACUGAAGCAUAGCUUUAGUCGUACAUGAGGAUCACCCAUGUAGGAUAUAGUAGGCAUAGCUUACUAGAAGGAUAGAGUGAUC”, the “apparent Kd” value is 254 nM under setting [1] and 106 nM under setting [2].
Regarding “UUAAAUCGAAACAUGAGGAUCACCCAUGUGUUGUAAUUAAUAUAGGAUAUGUGUAUACUUUUAUAACAGAAGGAUGAUAAUACU”, the “apparent Kd” value is 22.2 nM under setting [3] and 16.9 nM under setting [4].
Take “CCUAUACAUGAGGAUCACCCAUGUCAGGAUAUGGACAGCUACGUCAUAGGACGUAGCACCAGAAGGGACUGGCA”: the “apparent Kd” value is, setting by setting: under setting [1], 50.1 nM; under setting [2], 130 nM.
Consider “GAAAACCAAGGAUAUACAUGAGGAUCACCCAUGUAGGUUGGGACGCCAUAAAGGCGAUGUAGAAGGUGGGAAAA”, for which the “apparent Kd” value is, setting by setting: under setting [1], 21.9 nM; under setting [2], 33.6 nM.
The like results for “AGUAUCACAGGAUAUACAUGAGUGAAAAAAGUAAAUCCACUACAUGAGGAUCACCCAUGUAGAAGGGUGAUACA” were, in that order, 65.7 nM and 57.9 nM.
Consider “UUUAAUCGAAACAUGAGGAUCACCCAUGUGUUGUAAUUAACAUAGGAUAUUUGUAUACUUUUGUAAAAGAAGGAUGAUAAUACU”, for which the “apparent Kd” value is, setting by setting: under setting [3], 17.1 nM; under setting [4], 13.6 nM.
Consider “GUUUUGUAAGAGAAGGAGGACUUCAUGAGGAUCACCCAUGUGUUAGUACUUAGGAUAUUUGACAACAUGAGGAUCACCCAUGUC”, for which the “apparent Kd” value runs as follows: under setting [3], 57.8 nM; under setting [4], 57.9 nM.
Regarding “AUCAGCUCGUCAGGAUAUAAGUCACUGCGUCAGCAGUGUGGUAAGAUCACAUGAGGAUCACCCAUGUAGAAGGGACGAGCUGAU”, the “apparent Kd” value by setting is: under setting [1], 11.8 nM; under setting [2], 46.7 nM.
In the case of “GUUGUGCGAGGAUAUACUUGGUGUGUCCUGUGCACGUAAUGACAUGAGGAUCACCCAUGUAGAAGGUGCCCAGG”, the “apparent Kd” value came to 32.8 nM under setting [1] and 33.9 nM under setting [2].
For “CCUCGGAGUAAGGAUAUCAAUUUGUAGAUAGAUUGAGAAGGUACUACAUGAGGAUCACCCAUGUCCCGUCUCAA”, the “apparent Kd” value came out at 14.7 nM under setting [1] and 16.4 nM under setting [2].
For “UAUUUAUAAUAUAUUAACAUGAGGAUCACCCAUGUCGCUAGACAGGAUAUAUUUUAUUUUUUUAAGUAGAAGGGUCAUAUAUUU”, the “apparent Kd” value under setting [3] worked out at 68 nM and the “apparent Kd” value under setting [4] worked out at 85.9 nM.
In the same order, the values of “AUAGGACGAAACAUGAGGAUCACCCAUGUGUUAUAAUUAAUAUAGGAUAUGUUUAUACUUUUUGGGCAGAAGGAUGAUAAUGCU” are 16.6 nM and 14.7 nM.
In the case of “GGGUACAUCGGAGGAUAUCAUGUAAAUACAUGAGGAUCACCCAUGUCGAUGGAGACAUCGAAGAUUGAGAAGGCCGAUGUACCG”, the “apparent Kd” value came to 16.8 nM under setting [3] and 5.6 nM under setting [4].
Turning to “AUACCACGAGGAUAUCGUCUAUUUCACAUGAGGAUCACCCAUGUUAUCCUUGUUUCGUUUCGAGAAGGCGUGUUUU”, the “apparent Kd” value was 47.5 nM under setting [1] and 110 nM under setting [2].
In the same order, the values of “UAGACGUUGCAGAAGGUUAUUUUUAUAACGUGCCACUUGACAUGAGGAUCACCCAUGUAAUUGAUGAAGGAUAUGCAACGGUAG” are 6.34 nM and 5.83 nM.
The like results for “GUCCGGAGGGAGAAGGGCUAGGAGGUCCAGCUUAUGUGUGUUGCAACAUGAGGAUCACCCAUGUAGCAGGAUAUCCCUUUUACA” were, in that order, 47 nM and 233 nM.
For “AAAUCCUACGAAGGAUAUACAAACAUGAGGAUCACCCAUGUGUCUUUCGUGUAACUGGAAUUCGGGUAGAAGGUCGUAGACAUA”, the “apparent Kd” value by setting is: under setting [1], 17 nM; under setting [2], 22.6 nM.
